Rows were chosen to be rich in hits. Some 2.3% of all compounds tested hit in one or more screens of this group.
Mcl1 Noxa PPI – Mcl-1/Noxa binding inhibitors, primary screen, biochemical, TR-FRET, 1536-well | Induced myeloid leukemia cell differentiation protein Mcl-1 (Homo sapiens), Q07820 | TR-FRET Mcl-1/Noxa peptide binding, 2 h | inhibition, % at 21.7 µM | 220,000 compounds, 1.5% hits | AID 1022, 2008;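 active means compounds that cut the protein-peptide binding signal by more than 50% relative to plate controls in a single-dose test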;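 further: His-tagged Mcl-1 with rhodamine Noxa BH3 peptide and terbium anti-His antibody; 0% = Mcl-1 plus Noxa peptide wells and 100% = peptide-only wells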
Target sequence (Q07820 whole entry, looked up): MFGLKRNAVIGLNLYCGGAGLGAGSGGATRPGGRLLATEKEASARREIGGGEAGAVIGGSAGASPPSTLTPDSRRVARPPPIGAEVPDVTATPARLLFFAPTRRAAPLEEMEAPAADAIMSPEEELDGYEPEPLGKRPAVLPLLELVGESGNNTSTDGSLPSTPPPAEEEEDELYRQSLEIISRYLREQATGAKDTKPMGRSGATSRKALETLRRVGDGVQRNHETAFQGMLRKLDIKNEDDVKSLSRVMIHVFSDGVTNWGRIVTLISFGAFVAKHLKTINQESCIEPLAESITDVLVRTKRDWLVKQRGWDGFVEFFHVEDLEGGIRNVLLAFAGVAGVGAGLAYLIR
MCL1 BIM primary – inhibitors of MCL1 binding to BIM-BH3, primary screen, biochemical, fluorescence polarization; inhibition, % at 10.9 µM; GST-MCL1 / FITC-Bim-BH3 fluorescence polarization; 320,000 compounds, 0.68% hits; AID 2057, 2009; Induced myeloid leukemia cell differentiation protein Mcl-1 (Homo sapiens), Q07820;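 active means inhibition above the mean inhibition of all tested compounds plus 3 SD, set per campaign, cut at about 40% in these data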;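 further: 0% = DMSO wells and 100% = unlabeled Bim-BH3 peptide control; higher means more loss of mP so more displacement of Bim peptide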
Pemphigus Ab inh – inhibitors of pemphigus antibody binding to DSG3, primary screen, biochemical, bead-based, flow cytometry, scFv-GFP. DSG3-coupled beads, scFv-anti-DSG3-GFP binding; active compounds read low. AID 588358, 2011. binding (percent of control), % at 10 µM. 310,000 compounds, 0.48% hits;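 active means binding more than 3 SD below its plate's average and above zero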;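 further: hits lower antibody fragment binding to DSG3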
Mcl1-Bid inh – Mcl-1/Bid binding inhibitors, primary screen, biochemical, TR-FRET, 1536-well; TR-FRET Mcl-1/Bid-Dy647 peptide binding; inhibition, % at 21.7 µM; 220,000 compounds, 0.97% hits;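 active means compounds that cut the binding signal by more than half at the single screening dose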;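 further: His-tagged Mcl-1 with europium anti-His antibody binding Bid BH3 peptide; 0% = Mcl-1 plus peptide wells and 100% = peptide-only wells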
T cell modulator – modulators of CD8 T cell-vesicle binding, primary screen, mouse 2C CD8+ T cells, flow cytometry; 2C CD8+ T cell-vesicle binding; active compounds read low; 330,000 compounds, 0.068% hits; response (vesicle binding), % at 7 µM;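 active means response, share of CD8 T cells binding vesicles, and their 90th percentile fluorescence all below set limits, cut at about 80% in these data, passing the limit was not always enough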;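 further: values below 100% mean blocked vesicle binding to the CD8+ T cells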
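System: murine 2C transgenic CD8+ T lymphocytes; also added: QL9-loaded Drosophila micro-vesicles; times: binding 1.5 h at 37 °C; measured by: flow cytometry, PE anti-B7-1 (FL2) versus Alexa647 anti-CD8 (FL8), PFA-fixed; control set: Peptide-free naked vesicles (low) and QL9 vesicles with 0.7% DMSO vehicle (high)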
Bim-Mcl-1 – inhibitors of Bim peptide binding to Mcl-1, primary screen, biochemical, bead-based flow cytometry, multiplex; inhibition, % at 10 µM; Bim peptide-Mcl-1 binding; 190,000 compounds, 0.1% hits; in the data active means inhibition above about 40%;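 further: 0% = no compound tracer wells and 100% = peptide blocker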
* = called active by the depositor; i = inactive; ? = inconclusive; nt = not tested or not shown.

SMILES | Mcl1 Noxa PPI | MCL1 BIM primary | Pemphigus Ab inh | Mcl1-Bid inh | T cell modulator | Bim-Mcl-1
COc1ccc(CNC(=O)CSc2ncnc3nc[nH]c23)cc1 | -0.8 | 10.3 | 99.3 | -2.2 | 332.1 | -3.0
O=C(NCc1ccncc1)C(=O)Nc1ccc2c(c1)OCO2 | 4.7 | 3.5 | 102.7 | -6.5 | 164.2 | -4.0
COc1ccc(-n2c(SCC(=O)Nc3cc(C)on3)nc3c([nH]c4ccccc43)c2=O)cc1 | -37.7 | 4.7 | -8.2* | -6.5 | 482.3 | 1.0
CCN(C(=O)COC(=O)CCS(=O)(=O)c1ccc(C)cc1)C1CCS(=O)(=O)C1 (stereo not given) | nt | 1.0 | 103.2 | nt | 274.6 | nt
O=[N+]([O-])c1ccc2nc(-c3ccccc3)[nH]c2c1 | 10.4 | 14.0 | 100.3 | 10.7 | 247.6 | -3.0
c1coc(-c2ccnc3nc(-n4cccc4)nn23)c1 | 62.5* | 17.6 | 77.1 | 8.0 | 174.4 | -4.0
Cc1cccn2c(=O)c3cc(C(=O)NCc4ccco4)c(=N)n(CCc4ccccc4)c3nc12 | 80.3* | 36.7 | 93.5 | 0.8 | 0.0 | nt
C[C@@H]1O[C@@H](Oc2c(-c3cc(O)c(O)c(O)c3)oc3cc(O)cc(O)c3c2=O)[C@H](O)[C@H](O)[C@H]1O | 54.3* | 23.7 | 99.0 | -20.1 | 198.6 | 0.0
CCOc1cc(C2c3c(oc4ccccc4c3=O)C(=O)N2c2nccs2)ccc1O (stereo not given) | -30.6 | 3.8 | 130.5 | 55.7* | 329.6 | nt
COc1cc2ccccc2cc1C(=O)N1CCc2ccccc21 | nt | nt | 103.1 | nt | nt | nt
CCc1cc2c(SCC(=O)NC3CC3)ncnc2s1 | nt | nt | 117.3 | nt | 146.2 | nt
CCCC1c2ccc(C)n2CCN1C(=O)Nc1ccccc1Cl (stereo not given) | 3.5 | 44.6* | 119.4 | -40.7 | 234.4 | -7.0
O=S(=O)(NCC(c1ccc2c(c1)OCO2)N1CCOCC1)c1ccc(Br)cc1 (stereo not given) | nt | -5.9 | 104.4 | nt | 349.4 | nt
CCOC(=O)CCNC(C)C1COc2ccccc2O1 (stereo not given) | 43.6 | 1.3 | nt | 56.1* | 244.0 | 3.0
O=C(Nc1ccc(Nc2ccccc2)cc1)C1CC1 | 9.3 | 2.5 | 95.1 | -59.9 | 240.5 | 0.0
CCc1ccc(N(CC(=O)NCCc2ccccc2)C(=O)CCC(=O)Nc2ccccn2)cc1 | nt | 5.3 | nt | nt | 98.5 | nt
CC(/C=C/c1ccc(C)o1)=C\C(=O)O | 11.6 | 6.3 | nt | -57.6 | 66.1* | 0.0
N=c1c(C(=O)NCc2ccco2)cc2c(=O)n3ccccc3nc2n1Cc1ccc(Cl)cc1 | nt | 33.8 | nt | nt | 152.8 | 8.0
C=C(C)c1cccc(C(C)(C)NC(=O)Nc2ccc(C)cn2)c1 | 16.0 | -8.5 | 99.0 | -9.9 | 247.6 | 7.0
C#CCOCCOCCOCCNc1nc(N2CCN(C(=O)[C@H](C)n3cc(CCCN=C(N)N)nn3)CC2)nc(N2CCN(C(=O)[C@H](CCCCN)n3cc(CCCC)nn3)CC2)n1 | 40.2 | nt | nt | 72.3* | nt | -1.0
O=C(Nc1ccc(S(=O)(=O)Nc2nccs2)cc1)c1cccc(F)c1 | nt | -5.0 | 105.4 | nt | 258.6 | nt
Cc1ccc(S(=O)(=O)N2CCOCC2)cc1NC(=O)CSc1nnnn1C1CC1 | nt | nt | 98.7 | nt | nt | nt
COc1ccc(-c2ccnc3nc(-n4cccc4)nn23)cc1 | 51.0* | -2.3 | 97.6 | 13.6 | 272.9 | -3.0
O=C(/C=C/N1CCOCC1)c1cc2ccccc2o1 | 5.7 | -17.6 | 103.0 | 74.6* | 495.5 | 2.0
COc1cc(/C=N/N(C)c2ccccc2)cc(Cl)c1O | 67.1* | 4.7 | 93.8 | -22.7 | i | -2.0
SMILES | Mcl1 Noxa PPI | MCL1 BIM primary | Pemphigus Ab inh | Mcl1-Bid inh | T cell modulator | Bim-Mcl-1
CCOc1ccc(-n2c(SCC(=O)Nc3ccc(Br)cc3)nc3n[nH]c(C)c3c2=N)cc1 | 50.7* | 9.6 | 89.7 | 57.9* | 115.0 | -1.0
O=C(NCCN1CCN(C(=O)c2ccc([N+](=O)[O-])cc2)CC1)C(=O)NCc1ccccc1 | nt | 3.8 | 102.7 | nt | 604.1 | nt
NC(=O)Cn1c(O)c(N=NC(=O)CNC(=O)/C=C/c2ccccc2)c2ccccc21 | nt | 5.6 | 124.3 | nt | 280.8 | nt
O=C(CCC(=O)N(c1ccccc1)C(C(=O)NC1CCCC1)c1ccncc1)Nc1cccnc1 (stereo not given) | 5.3 | 6.9 | 96.9 | -6.0 | 310.9 | -4.0
COc1ccc([N+](=O)[O-])cc1NC(=O)CSc1nccc(C)n1 | 57.1* | 7.8 | 88.2 | -13.1 | 248.1 | 1.0
CNc1sc(C(=O)c2cccs2)c(N)c1-c1nc2ccccc2s1 | 55.9* | 6.3 | 98.5 | -25.7 | 340.5 | 3.0
COC(=O)CCC(=O)OC1(C)C(=O)C2=CN(CCN3CCOCC3)C(c3ccc(OC)cc3)=CC2=C(Br)C1=O (stereo not given) | 18.2 | 20.7 | nt | -78.7 | 560.0 | nt
Nc1ccc(N2CCN(c3ccc(F)cc3)CC2)cc1 | 60.5* | 13.1 | 91.8 | -30.1 | 767.0 | 1.0
C/C(=N\NC(=O)CSc1nc(C)cc(C)n1)c1cccc([N+](=O)[O-])c1 | 3.3 | 5.0 | 65.7* | 12.2 | 235.0 | -4.0
Cc1noc(C)c1NC(=O)N(C)C[C@@H]1Oc2cc(Br)ccc2S(=O)(=O)N([C@H](C)CO)C[C@@H]1C | nt | nt | 110.3 | nt | nt | nt
CCN(CC)c1ccc(/C=N/N2CCOCC2)cc1 | 23.2 | -2.7 | nt | -43.0 | 312.6 | 0.0
CC(C)(C)c1cc(C(c2cccnc2)N2CCN(CCO)CC2)cc(C(C)(C)C)c1O (stereo not given) | 42.3 | 11.4 | 127.5 | 54.9* | 273.8 | -11.0
CC1=C(C(=O)OCC(C)C)C(c2cc3c(cc2Br)OCO3)NC(=O)N1C (stereo not given) | 9.8 | 5.9 | 107.1 | -14.7 | 341.7 | 1.0
Cc1csc(N/N=C/c2ccc(O)c([N+](=O)[O-])c2)n1 | 55.2* | 27.6 | 104.4 | -69.7 | 221.7 | -1.0
Cc1c(NS(=O)(=O)c2cc(NC(=O)CCN3CCCC(C)C3)ccc2Cl)c(=O)n(-c2ccccc2)n1C (stereo not given) | 78.3* | 13.6 | 118.7 | -22.2 | 259.8 | 0.0
CNc1sc(C(=O)c2ccc(F)cc2)c(N)c1-c1nc2ccccc2s1 | 92.2* | 24.8 | 94.3 | -51.4 | 703.5 | -1.0
O=C(NC1CCN(C(=O)Nc2ccc(F)cc2)CC1)c1cccc(F)c1 | nt | -6.7 | nt | nt | 184.5 | nt
COc1cccc(S(=O)(=O)N(C)C[C@@H]2Oc3cc(Br)ccc3S(=O)(=O)N([C@@H](C)CO)C[C@@H]2C)c1 | nt | nt | 98.4 | nt | nt | nt
CCCCOc1ccc(C(=O)N/C(=C\c2cccc([N+](=O)[O-])c2)C(=O)OCCC)cc1 | 1.8 | 10.1 | ? | -26.7 | 212.8 | 0.0
Cc1[nH][nH]c(=O)c1C(c1ccc(-c2cccc(C(=O)O)c2)o1)c1c(C)[nH][nH]c1=O | 13.0 | 17.5 | 97.3 | -92.3 | 564.6 | 0.0
COc1ccc(C(=O)CSc2ncnc3nc[nH]c23)cc1 | -19.7 | 7.9 | 87.8* | -2.9 | 65.7 | nt
O=C(/C=C/c1ccccc1)c1cc(Br)ccc(=O)c1O | 34.1 | 8.9 | 100.2 | -68.8 | 148.8 | -110.0
Cc1cc(-c2csc(N)n2)c(C)n1Cc1ccco1 | 15.8 | 3.3 | 71.5* | -93.0 | 117.4 | -1.0
Cc1cc(C)c2nc(N3CCCN(C(=O)c4ccco4)CC3)c(C#N)cc2c1 | 72.9* | 21.5 | 92.4 | 54.9* | 310.2 | 1.0
